Key:
Cannabinoid receptor 2 = Cannabinoid receptor 2 (Homo sapiens, UniProt P34972); experiment: Displacement of [3H]CP55940 from human CB2 receptor expressed in CHO-K1 cells; assay type: cell-based
CHO-K1 = experiment: Selectivity ratio of Ki for human CB2 receptor expressed in CHO-K1 cells to Ki for human CB1 receptor expressed in CHO-K1 cells
Cannabinoid receptor 1 [1] = biological target: T1, Cannabinoid receptor 1 (Homo sapiens, UniProt P21554); experiment: Antagonist activity at human CB1 receptor transfected in CHO-K1 cells co-expressing Galphaq16 assessed as intracellular calcium mobilization using Calcein-4 AM by fluorescence assay; assay type: functional, cell-based
How it was run: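 CHO-K1 cells engineered to coexpress human CB1 and Gαq16. Calcium flux read with fluorescent dye Calcein-4 AM on a plate reader. Antagonism measured as rightward shift of the CP55940 concentration–response curve. Ke = [ligand]/(DR−1), where DR is the ratio of CP55940 EC50 with and without test agent. Values are averages of 3–6 measurements.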

Cannabinoid receptor 1 [2] = biological target: T1, Cannabinoid receptor 1; experiment: Displacement of [3H]CP55940 from human CB1 receptor expressed in CHO-K1 cells; assay type: cell-based
Liver = experiment: Metabolic stability in human liver S9 fraction assessed as compound remaining after 120 mins; assay type: ADME, subcellular; conditions: s9, 2 h
How it was run: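 Pooled mixed-gender human hepatic S9 at 1 mg/mL. Compound at 10 μM final in 50 mM potassium phosphate pH 7.4 with 3 mM MgCl2 and NADPH regeneration (NADP 1 mM, glucose-6-phosphate 5 mM, G6PDH 1 unit/mL). Triplicates incubated 0, 15, 30, 60, 120 min, stopped with 3 vol acetonitrile, LC-MS/MS against matrix standard curves; percent remaining at 120 min.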

Plasma = experiment: Metabolic stability in human plasma assessed as compound remaining after 60 mins; assay type: ADME, cell-free; conditions: 1 h
How it was run: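 Pooled mixed-gender human plasma, 1 mL per sample at 37 °C. Compound at 10 μM final, sampled at 0, 30 and 60 min after 5 min preincubation. Reaction stopped with acetonitrile, LC-MS/MS quantitation; percent remaining at 60 min.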

MDCK = experiment: Permeability from apical to basolateral side in dog MDCK cells expressing MDR-1 gene; assay type: ADME, cell-based, Canis lupus familiaris
How it was run: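 MDCK-mdr1 cells grown on Transwell-type filters for 4 days to confluence in DMEM/F12 with 10% FBS and antibiotics. Compound applied apically at 10 μM in HBSS with 25 mM D-glucose, HEPES-buffered to pH 7.4. Incubated 1 h at 37 °C; apical and basal samples quantified by LC-MS/MS (MRM). Averages of 2–3 measurements.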

Nucleic Acid [3] = experiment: Ratio of drug uptake in brain to plasma of Sprague-Dawley rat brain at 10 mg/kg, po after 60 mins; assay type: ADME, organism-based; parameters: dose 10 mg/kg, route oral; conditions: 1 h
How it was run: (§1)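 Male Sprague–Dawley rats, 8 weeks old, dosed orally at 10 mg/kg in food-grade corn oil; 3–4 animals per time point. Plasma and unperfused brain collected post dose. Brain homogenized in 50:50 ethanol/water; plasma and homogenate extracted with acetonitrile and centrifuged. Analysed by LC-MS/MS against standards prepared in blank matrix. Ratio taken from brain and plasma concentrations.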

[4] = Drug uptake in Sprague-Dawley rat brain at 10 mg/kg, po after 30 mins; assay type: ADME, organism-based; parameters: dose 10 mg/kg, route oral; conditions: read-out: Drug uptake
How it was run: (§2)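 Male Sprague–Dawley rats, 8 weeks old, given 10 mg/kg orally in food-grade corn oil. Three to four animals per time point. Plasma and unperfused brain collected at 0.5–8 h. Brain homogenized in 50:50 ethanol/water. Samples protein-precipitated with acetonitrile and analysed by LC-MS/MS on a C18 column against standards in blank matrix.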

[5] = Plasma concentration in Sprague-Dawley rat at 10 mg/kg, po after 30 mins; assay type: ADME, organism-based; parameters: dose 10 mg/kg, route oral; how it was run: as §2
Nucleic Acid [6] = experiment: Ratio of drug uptake in brain to plasma of Sprague-Dawley rat brain at 10 mg/kg, po after 480 mins; assay type: ADME, organism-based; parameters: dose 10 mg/kg, route oral; conditions: 8 h; how it was run: as §1
[7] = Drug uptake in Sprague-Dawley rat brain at 10 mg/kg, po after 240 mins; assay type: ADME, organism-based; parameters: dose 10 mg/kg, route oral; conditions: read-out: Drug uptake; how it was run: as §2
Nucleic Acid [8] = experiment: Ratio of drug uptake in brain to plasma of Sprague-Dawley rat brain at 10 mg/kg, po after 30 mins; assay type: ADME, organism-based; parameters: dose 10 mg/kg, route oral; conditions: 0.5 h; how it was run: as §1
Nucleic Acid [9] = experiment: Ratio of drug uptake in brain to plasma of Sprague-Dawley rat brain at 10 mg/kg, po after 240 mins; assay type: ADME, organism-based; parameters: dose 10 mg/kg, route oral; conditions: 4 h; how it was run: as §1
[10] = Drug uptake in Sprague-Dawley rat brain at 10 mg/kg, po after 60 mins; assay type: ADME, organism-based; parameters: dose 10 mg/kg, route oral; conditions: read-out: Drug uptake; how it was run: as §2
[11] = Drug uptake in Sprague-Dawley rat brain at 10 mg/kg, po after 480 mins; assay type: ADME, organism-based; parameters: dose 10 mg/kg, route oral; conditions: read-out: Drug uptake; how it was run: as §2
[12] = Plasma concentration in Sprague-Dawley rat at 10 mg/kg, po after 60 mins; assay type: ADME, organism-based; parameters: dose 10 mg/kg, route oral; how it was run: as §2
[13] = Drug uptake in Sprague-Dawley rat brain at 10 mg/kg, po after 120 mins; assay type: ADME, organism-based; parameters: dose 10 mg/kg, route oral; conditions: read-out: Drug uptake; how it was run: as §2
Nucleic Acid [14] = experiment: Ratio of drug uptake in brain to plasma of Sprague-Dawley rat brain at 10 mg/kg, po after 120 mins; assay type: ADME, organism-based; parameters: dose 10 mg/kg, route oral; conditions: 2 h; how it was run: as §1
[15] = Plasma concentration in Sprague-Dawley rat at 10 mg/kg, po after 240 mins; assay type: ADME, organism-based; parameters: dose 10 mg/kg, route oral; how it was run: as §2
[16] = Plasma concentration in Sprague-Dawley rat at 10 mg/kg, po after 120 mins; assay type: ADME, organism-based; parameters: dose 10 mg/kg, route oral; how it was run: as §2

Chain of Cannabinoid receptor 2 (P34972 whole entry): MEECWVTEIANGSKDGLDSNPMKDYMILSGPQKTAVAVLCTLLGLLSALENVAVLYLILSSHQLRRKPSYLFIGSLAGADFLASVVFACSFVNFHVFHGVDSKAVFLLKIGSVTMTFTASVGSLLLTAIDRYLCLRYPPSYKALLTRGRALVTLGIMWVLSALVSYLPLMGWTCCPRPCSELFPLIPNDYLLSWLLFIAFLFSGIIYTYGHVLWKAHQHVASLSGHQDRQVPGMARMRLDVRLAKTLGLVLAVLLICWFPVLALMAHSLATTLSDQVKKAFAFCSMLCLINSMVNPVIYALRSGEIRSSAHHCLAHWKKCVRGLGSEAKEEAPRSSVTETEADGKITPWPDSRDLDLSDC
T1 sequence (P21554 whole entry): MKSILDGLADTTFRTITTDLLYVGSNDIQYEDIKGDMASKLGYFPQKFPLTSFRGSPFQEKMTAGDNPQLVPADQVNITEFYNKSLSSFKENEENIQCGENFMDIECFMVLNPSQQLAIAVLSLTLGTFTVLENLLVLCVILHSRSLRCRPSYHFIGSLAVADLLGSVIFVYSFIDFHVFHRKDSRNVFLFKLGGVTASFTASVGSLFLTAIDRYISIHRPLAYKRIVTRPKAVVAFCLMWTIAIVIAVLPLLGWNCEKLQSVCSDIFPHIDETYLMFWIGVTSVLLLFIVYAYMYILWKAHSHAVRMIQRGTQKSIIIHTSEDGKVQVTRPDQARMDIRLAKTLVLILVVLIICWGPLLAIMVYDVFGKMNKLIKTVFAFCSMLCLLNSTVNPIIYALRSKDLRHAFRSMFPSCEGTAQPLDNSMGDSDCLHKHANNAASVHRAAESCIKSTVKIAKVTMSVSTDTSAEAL

| SMILES | Ki (Cannabinoid receptor 2) | Ratio Ki (CHO-K1) | Ke (Cannabinoid receptor 1 [1]) | Ki (Cannabinoid receptor 1 [2]) | further results |
| --- | --- | --- | --- | --- | --- |
| CC(C)(C)OC(=O)N1CCC(Nc2ncnc3c2nc(-c2ccccc2Cl)n3-c2ccc(Cl)cc2)CC1 | 14 µM | 568 | 92 nM | 0.024 µM | – |
| CC(=O)N1CCC[C@H](Nc2ncnc3c2nc(-c2ccccc2Cl)n3-c2ccc(Cl)cc2)C1 | – | – | 4450 nM | – | – |
| CCCCNC(=O)N1CCC(Nc2ncnc3c2nc(-c2ccccc2Cl)n3-c2ccc(Cl)cc2)CC1 | > 20 µM | – | 71 nM | 3.34 µM | – |
| CC(C)(C)NC(=O)NC1(c2ccccc2)CCN(c2ncnc3c2nc(-c2ccccc2Cl)n3-c2ccc(Cl)cc2)CC1 | 20 µM | 784 | – | 0.0255 µM | Stability (Liver): 43%; Stability (Plasma): > 90%; permeability (MDCK): < 1% |
| Cc1c(C(=O)N2CCC(C(N)=O)(c3ccccc3)CC2)nn(-c2ccc(Cl)cc2Cl)c1-c1ccc(Cl)cc1 | – | 1600 | 0.45 nM | – | permeability (MDCK): 8% |
| CS(=O)(=O)NC1CCN(c2ncnc3c2nc(-c2ccccc2Cl)n3-c2ccc(Cl)cc2)CC1 | 1.07 µM | 37 | – | 0.029 µM | – |
| O=C(NC1CCN(c2ncnc3c2nc(-c2ccccc2Cl)n3-c2ccc(Cl)cc2)CC1)C(F)(F)F | – | – | 3.2 nM | – | – |
| CCCCNC(=O)NC1(c2ccccc2)CCN(c2ncnc3c2nc(-c2ccccc2Cl)n3-c2ccc(Cl)cc2)CC1 | > 20 µM | – | – | 0.269 µM | – |
| CC(C)NC(=O)NC1(c2ccccc2)CCN(c2ncnc3c2nc(-c2ccccc2Cl)n3-c2ccc(Cl)cc2)CC1 | 8.95 µM | 27 | 46 nM | 0.337 µM | – |
| CS(=O)(=O)NC1(c2ccccc2)CCN(c2ncnc3c2nc(-c2ccccc2Cl)n3-c2ccc(Cl)cc2)CC1 | – | 153 | 2.9 nM | – | BPR (Nucleic Acid [3]): 0.08; concentration at 0.5 h [4]: 0.038 µg/mL; concentration at 0.5 h [5]: 0.752 µg/mL; BPR (Nucleic Acid [6]): 0.1; concentration at 4 h [7]: 0.184 µg/mL; BPR (Nucleic Acid [8]): 0.05; Stability (Liver): > 90%; BPR (Nucleic Acid [9]): 0.11; concentration at 1 h [10]: 0.058 µg/mL; concentration at 8 h [11]: 0.089 µg/mL; concentration at 1 h [12]: 0.767 µg/mL; Stability (Plasma): > 90%; concentration at 2 h [13]: 0.122 µg/mL; BPR (Nucleic Acid [14]): 0.1; permeability (MDCK): < 1%; concentration at 4 h [15]: 1.65 µg/mL; concentration at 2 h [16]: 1.19 µg/mL |
| CCNC(=O)NC1(c2ccccc2)CCN(c2ncnc3c2nc(-c2ccccc2Cl)n3-c2ccc(Cl)cc2)CC1 | 4.65 µM | 24 | – | 0.195 µM | – |
| CCNC(=O)N1CCC[C@H](Nc2ncnc3c2nc(-c2ccccc2Cl)n3-c2ccc(Cl)cc2)C1 | – | – | 1150 nM | – | – |
| CCNC(=O)N1CCC[C@@H](Nc2ncnc3c2nc(-c2ccccc2Cl)n3-c2ccc(Cl)cc2)C1 | – | – | 1500 nM | – | – |
| CCCNC(=O)NC1(c2ccccc2)CCN(c2ncnc3c2nc(-c2ccccc2Cl)n3-c2ccc(Cl)cc2)CC1 | 7.78 µM | 35 | 99 nM | 0.22 µM | – |
| CCCCNC(=O)NC1CCN(c2ncnc3c2nc(-c2ccccc2Cl)n3-c2ccc(Cl)cc2)CC1 | 1.55 µM | 62 | – | 0.025 µM | – |
| CC(C)(C)OC(=O)NC1CCN(c2ncnc3c2nc(-c2ccccc2Cl)n3-c2ccc(Cl)cc2)CC1 | 1.71 µM | 1140 | 11 nM | 0.0015 µM | – |
| CC(C)(C)OC(=O)NC1(c2ccccc2)CCN(c2ncnc3c2nc(-c2ccccc2Cl)n3-c2ccc(Cl)cc2)CC1 | 13.9 µM | 1960 | – | 0.0071 µM | permeability (MDCK): < 1% |
| NC(=O)C1(c2ccccc2)CCN(c2ncnc3c2nc(-c2ccccc2Cl)n3-c2ccc(Cl)cc2)CC1 | 5.51 µM | 3080 | 9 nM | 0.00179 µM | Stability (Liver): > 90%; Stability (Plasma): > 90%; permeability (MDCK): 6% |
| CCCNC(=O)NC1CCN(c2ncnc3c2nc(-c2ccccc2Cl)n3-c2ccc(Cl)cc2)CC1 | 0.153 µM | 5 | – | 0.028 µM | – |
| CC(=O)N1CCC[C@@H](Nc2ncnc3c2nc(-c2ccccc2Cl)n3-c2ccc(Cl)cc2)C1 | – | – | 920 nM | – | – |
| NC1(c2ccccc2)CCN(c2ncnc3c2nc(-c2ccccc2Cl)n3-c2ccc(Cl)cc2)CC1 | 1.66 µM | 151 | – | 0.011 µM | permeability (MDCK): < 1% |
| CS(=O)(=O)N1CCC[C@H](Nc2ncnc3c2nc(-c2ccccc2Cl)n3-c2ccc(Cl)cc2)C1 | – | – | 6040 nM | – | – |
| CS(=O)(=O)N1CCC[C@@H](Nc2ncnc3c2nc(-c2ccccc2Cl)n3-c2ccc(Cl)cc2)C1 | – | – | 346 nM | – | – |
| CC(C)NC(=O)NC1CCN(c2ncnc3c2nc(-c2ccccc2Cl)n3-c2ccc(Cl)cc2)CC1 | 2.45 µM | 175 | – | 0.014 µM | – |
| CCNC1(C(N)=O)CCN(c2ncnc3c2nc(-c2ccccc2Cl)n3-c2ccc(Cl)cc2)CC1 [OTENABANT] | – | – | – | – | permeability (MDCK): 40% |
| O=S(=O)(NC1CCN(c2ncnc3c2nc(-c2ccccc2Cl)n3-c2ccc(Cl)cc2)CC1)c1ccccc1 | 5.87 µM | 4890 | 0.3 nM | 0.0012 µM | – |
| O=C(NC1CCN(c2ncnc3c2nc(-c2ccccc2Cl)n3-c2ccc(Cl)cc2)CC1)c1ccccc1 | – | – | 0.7 nM | – | – |

Reference: ChEMBL document CHEMBL2176912, “Diphenyl purine derivatives as peripherally selective cannabinoid receptor 1 antagonists” (J Med Chem, 2012)
